Test results: ChEMBL document CHEMBL1933027, “Time-dependent botulinum neurotoxin serotype A metalloprotease inhibitors” (Bioorg Med Chem, 2011)
The source made the active and inactive calls. No cut-off for these calls is given here. Peptide text beside a SMILES is read from it. * marks the point of attachment. X1 = O=C(C(S)Cc1ccccc1)*

How the values were obtained:
[1] = biological target: T1, Botulinum neurotoxin type A (Clostridium botulinum, UniProt P0DPI0); assay: Inhibition of Clostridium botulinum BoNT/A light chain-mediated SNAP-25 substrate cleavage after 40 mins by FRET assay
Method in brief: (§1)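 Recombinant BoNT/A LC at 2 nM was incubated with 20 μM SNAP-25 peptide (AA 187–203, DnpK/daciaC-labelled) for 40 min at 37 °C. Cleaved-substrate fluorescence was read at 485 nm with excitation at 398 nm. IC50 is the compound concentration giving 50% inhibition, averaged over two experiments.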

Lethal factor = biological target: T2, Lethal factor (Bacillus anthracis, UniProt P15917); assay: Inhibition of Bacillus anthracis lethal factor using MCA-KKVYPYPME[dnp]Kamide peptide substrate after 30 mins by FRET assay
T2 sequence (P15917 whole entry): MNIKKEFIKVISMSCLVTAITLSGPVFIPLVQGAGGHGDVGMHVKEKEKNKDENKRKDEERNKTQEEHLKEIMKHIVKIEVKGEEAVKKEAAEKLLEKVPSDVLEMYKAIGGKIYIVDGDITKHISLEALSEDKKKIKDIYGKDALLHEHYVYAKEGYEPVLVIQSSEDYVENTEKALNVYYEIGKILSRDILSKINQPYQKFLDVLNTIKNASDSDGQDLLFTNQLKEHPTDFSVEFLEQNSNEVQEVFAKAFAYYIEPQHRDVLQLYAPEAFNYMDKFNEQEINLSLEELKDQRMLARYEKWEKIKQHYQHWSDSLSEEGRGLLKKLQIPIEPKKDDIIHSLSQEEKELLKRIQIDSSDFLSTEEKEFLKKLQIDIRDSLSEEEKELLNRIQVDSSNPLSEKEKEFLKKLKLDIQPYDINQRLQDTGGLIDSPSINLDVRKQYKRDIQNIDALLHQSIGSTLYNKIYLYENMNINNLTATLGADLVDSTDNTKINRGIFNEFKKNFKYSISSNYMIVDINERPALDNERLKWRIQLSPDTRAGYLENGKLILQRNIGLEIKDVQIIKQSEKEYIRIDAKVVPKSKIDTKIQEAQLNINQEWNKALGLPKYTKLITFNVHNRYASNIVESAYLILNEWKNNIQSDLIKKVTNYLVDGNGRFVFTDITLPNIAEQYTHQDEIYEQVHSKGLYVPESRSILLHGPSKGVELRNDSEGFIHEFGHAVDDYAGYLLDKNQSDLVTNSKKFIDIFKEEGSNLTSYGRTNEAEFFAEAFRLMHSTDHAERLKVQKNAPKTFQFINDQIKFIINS

[2] = biological target: T3, Lethal factor (Bacillus anthracis) (UniProt P15917); assay: Inhibition of Bacillus anthracis lethal factor using MCA-KKVYPYPME[dnp]Kamide peptide substrate at 100 uM after 30 mins by FRET assay
T3 sequence (whole entry): T2 sequence (P15917 whole entry)

[3] = biological target: T1, Botulinum neurotoxin type A; assay: Inhibition of Clostridium botulinum BoNT/A light chain after 40 mins by HPLC assay
Method in brief: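 Incubation was at 37 °C for 40 min with 6 nM BoNT/A LC and 60 μM 17-mer SNAPtide substrate. Samples were separated by reverse-phase C18 HPLC, effluent was monitored at 365 nm, and peaks were quantified by integration.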

[4] = biological target: Botulinum neurotoxin type A (Clostridium botulinum) (UniProt P0DPI0); assay: Inhibition of Clostridium botulinum BoNT/A light chain-mediated SNAP-25 substrate cleavage preincubated for 15 mins in presence of zinc ion before substrate addition by FRET assay
Method in brief: (§2)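 The potential inactivator (2.5 or 5 mM) was preincubated with compound in the assay mixture for 15 min at 37 °C. 17-mer SNAP-25 substrate and BoNT/A LC were then added, and activity was read in the FRET assay (37 °C, 40 min, ex 398/em 485 nm).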

[5] = biological target: Botulinum neurotoxin type A (Clostridium botulinum) (UniProt P0DPI0); assay: Inhibition of Clostridium botulinum BoNT/A light chain-mediated SNAP-25 substrate cleavage preincubated for 15 mins in presence of glutathione before substrate addition by FRET assay; method in brief: as §2
[6] = biological target: Matrix metalloproteinase-9 (Homo sapiens, UniProt P14780); assay: Inhibition of human MMP9
[7] = biological target: Botulinum neurotoxin type A (Clostridium botulinum) (UniProt P0DPI0); assay: Inhibition of clostridium botulinum BoNT/A light chain assessed as residual activity using SNAP-25 as substrate at 50 uM after 90 mins measured after dialysis by FRET-based assay relative to 6-(4,5-dihydro-1H-imidazol-2-yl)-2-(4-(4-(4,5-dihydro-1H-imidazol-2-yl)phenoxy)phenyl)-1H-indole
Method in brief: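 BoNT/A LC was co-incubated with inhibitor or a DMSO-equivalent control at 37 °C for 90 min. Samples were then dialysed (3,500 MWCO) against 20 mM HEPES pH 7.4, 10% glycerol, 0.05% Tween-20 for 20–24 h at 2–8 °C. Remaining activity was measured by the standard FRET assay.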

[8] = biological target: Botulinum neurotoxin type A (Clostridium botulinum) (UniProt P0DPI0); assay: Inhibition of clostridium botulinum BoNT/A-mediated SNAP-25 substrate cleavage in chicken neurons at 30 uM preincubated for 15 mins before substrate addition
Interstitial collagenase = biological target: T4, Interstitial collagenase (Homo sapiens, UniProt P03956); assay: Inhibition of human MMP1
T4 sequence (P03956 whole entry): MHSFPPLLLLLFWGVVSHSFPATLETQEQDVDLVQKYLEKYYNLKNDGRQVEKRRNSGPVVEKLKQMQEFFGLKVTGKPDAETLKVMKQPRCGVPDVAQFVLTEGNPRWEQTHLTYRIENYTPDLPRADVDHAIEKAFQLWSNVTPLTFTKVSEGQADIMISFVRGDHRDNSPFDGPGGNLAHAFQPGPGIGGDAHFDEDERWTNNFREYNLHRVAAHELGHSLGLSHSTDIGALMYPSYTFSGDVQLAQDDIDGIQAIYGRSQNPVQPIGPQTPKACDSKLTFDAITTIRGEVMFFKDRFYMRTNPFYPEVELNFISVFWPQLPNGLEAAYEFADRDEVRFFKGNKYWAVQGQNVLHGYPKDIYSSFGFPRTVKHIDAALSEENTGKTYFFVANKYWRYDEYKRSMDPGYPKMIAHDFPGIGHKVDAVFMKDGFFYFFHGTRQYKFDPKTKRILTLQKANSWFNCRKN

[9] = biological target: Botulinum neurotoxin type A (Clostridium botulinum) (UniProt P0DPI0); assay: Inhibition of Clostridium botulinum BoNT/A light chain-mediated SNAP-25 substrate cleavage preincubated for 15 mins in presence of cysteine before substrate addition by FRET assay; method in brief: as §2
[10] = biological target: Botulinum neurotoxin type A (Clostridium botulinum) (UniProt P0DPI0)
[11] = biological target: 72 kDa type IV collagenase (Homo sapiens, UniProt P08253); assay: Inhibition of human MMP2
[12] = biological target: T5, Botulinum neurotoxin type B (Clostridium botulinum, UniProt P10844); assay: Inhibition of Clostridium botulinum BoNT/B light chain after 40 mins by FRET-based assay
T5 sequence (P10844 whole entry): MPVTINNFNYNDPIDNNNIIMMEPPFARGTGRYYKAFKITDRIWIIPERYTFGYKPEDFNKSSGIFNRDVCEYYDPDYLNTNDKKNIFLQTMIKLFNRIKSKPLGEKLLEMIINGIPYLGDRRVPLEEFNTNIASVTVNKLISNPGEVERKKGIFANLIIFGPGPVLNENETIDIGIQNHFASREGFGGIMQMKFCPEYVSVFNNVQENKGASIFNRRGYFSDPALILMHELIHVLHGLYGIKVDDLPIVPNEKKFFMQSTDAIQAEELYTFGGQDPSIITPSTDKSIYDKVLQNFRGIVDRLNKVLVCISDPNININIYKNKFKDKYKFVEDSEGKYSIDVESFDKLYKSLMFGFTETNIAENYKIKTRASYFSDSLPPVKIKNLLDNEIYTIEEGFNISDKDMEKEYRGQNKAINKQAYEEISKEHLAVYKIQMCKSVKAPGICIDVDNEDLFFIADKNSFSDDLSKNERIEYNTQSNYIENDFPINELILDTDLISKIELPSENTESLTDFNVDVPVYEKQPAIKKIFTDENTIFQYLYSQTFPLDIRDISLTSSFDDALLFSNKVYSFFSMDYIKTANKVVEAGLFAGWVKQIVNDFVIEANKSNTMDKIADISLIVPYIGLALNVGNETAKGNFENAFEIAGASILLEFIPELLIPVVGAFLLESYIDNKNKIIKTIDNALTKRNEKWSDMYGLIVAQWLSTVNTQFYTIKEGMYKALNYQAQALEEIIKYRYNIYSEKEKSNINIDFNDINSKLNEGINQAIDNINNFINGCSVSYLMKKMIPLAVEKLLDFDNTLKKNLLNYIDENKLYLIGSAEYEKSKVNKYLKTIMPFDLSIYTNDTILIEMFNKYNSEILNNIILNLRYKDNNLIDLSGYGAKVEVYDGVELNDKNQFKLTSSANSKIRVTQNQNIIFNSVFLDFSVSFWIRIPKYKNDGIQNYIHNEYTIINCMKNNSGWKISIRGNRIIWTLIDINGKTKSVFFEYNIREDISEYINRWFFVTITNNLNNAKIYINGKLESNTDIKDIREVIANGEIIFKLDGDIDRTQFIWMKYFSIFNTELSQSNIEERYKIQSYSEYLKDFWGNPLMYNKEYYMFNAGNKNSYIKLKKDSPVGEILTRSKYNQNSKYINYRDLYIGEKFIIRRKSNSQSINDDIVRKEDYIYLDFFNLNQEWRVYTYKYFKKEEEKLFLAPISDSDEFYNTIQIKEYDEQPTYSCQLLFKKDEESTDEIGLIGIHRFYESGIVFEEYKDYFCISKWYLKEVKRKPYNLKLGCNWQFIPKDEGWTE

[13] = biological target: T1, Botulinum neurotoxin type A; assay: Inhibition of Clostridium botulinum BoNT/A light chain-mediated SNAP-25 substrate cleavage preincubated for 90 mins by FRET assay
Method in brief: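 Compound was preincubated with BoNT/A LC for 90 min before the 40-min FRET assay (20 μM SNAP-25 peptide, 2 nM enzyme, 37 °C, ex 398/em 485 nm). IC50 is the concentration giving 50% inhibition.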

[14] = biological target: Botulinum neurotoxin type A (Clostridium botulinum) (UniProt P0DPI0); assay: Ratio of Kinact to Ki for clostridium botulinum BoNT/A light chain
Method in brief: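 BoNT/A LC was incubated with selected inhibitor concentrations for various times. Remaining activity was then measured by the FRET assay, and kobs/[I] was derived from the plotted data using a published method.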

[15] = biological target: T1, Botulinum neurotoxin type A; assay: Inhibition of Clostridium botulinum botulinum neurotoxin type A light chain; method in brief: as §1

T1 sequence (P0DPI0 2-448 limits assumed): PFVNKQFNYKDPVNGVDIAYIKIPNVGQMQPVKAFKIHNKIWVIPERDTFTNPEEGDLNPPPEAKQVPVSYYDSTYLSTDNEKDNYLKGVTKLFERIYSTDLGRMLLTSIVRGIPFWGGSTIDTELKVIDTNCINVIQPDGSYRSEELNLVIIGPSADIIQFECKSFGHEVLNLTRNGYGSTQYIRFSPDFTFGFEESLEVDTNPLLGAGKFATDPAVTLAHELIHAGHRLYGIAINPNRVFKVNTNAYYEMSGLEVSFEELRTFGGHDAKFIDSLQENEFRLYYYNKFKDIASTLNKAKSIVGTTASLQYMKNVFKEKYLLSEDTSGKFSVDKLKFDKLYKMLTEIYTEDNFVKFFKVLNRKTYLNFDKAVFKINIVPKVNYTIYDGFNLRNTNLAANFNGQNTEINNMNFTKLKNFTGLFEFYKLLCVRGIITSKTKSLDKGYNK
Botulinum neurotoxin type A (Clostridium botulinum), sequence (P0DPI0 2-448 limits assumed): as above
Matrix metalloproteinase-9, sequence (P14780 whole entry): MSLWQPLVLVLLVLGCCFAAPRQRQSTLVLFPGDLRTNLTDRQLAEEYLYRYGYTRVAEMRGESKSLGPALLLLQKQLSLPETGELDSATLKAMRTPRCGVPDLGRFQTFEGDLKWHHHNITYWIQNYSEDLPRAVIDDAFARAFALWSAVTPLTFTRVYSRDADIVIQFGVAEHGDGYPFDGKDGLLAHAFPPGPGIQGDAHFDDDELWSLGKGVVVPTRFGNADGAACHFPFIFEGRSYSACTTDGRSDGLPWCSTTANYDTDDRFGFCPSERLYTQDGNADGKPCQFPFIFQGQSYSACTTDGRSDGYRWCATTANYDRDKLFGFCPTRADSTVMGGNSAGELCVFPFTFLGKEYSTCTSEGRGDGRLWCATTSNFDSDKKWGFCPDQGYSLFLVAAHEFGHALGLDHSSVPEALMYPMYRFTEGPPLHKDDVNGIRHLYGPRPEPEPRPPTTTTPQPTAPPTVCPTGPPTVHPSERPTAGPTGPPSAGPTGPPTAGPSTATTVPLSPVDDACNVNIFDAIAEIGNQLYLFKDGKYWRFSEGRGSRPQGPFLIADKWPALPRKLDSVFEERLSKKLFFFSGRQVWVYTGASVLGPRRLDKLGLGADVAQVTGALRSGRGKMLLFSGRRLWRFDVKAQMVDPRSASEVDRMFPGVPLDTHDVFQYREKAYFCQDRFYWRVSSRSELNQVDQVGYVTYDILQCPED
72 kDa type IV collagenase, sequence (P08253 whole entry): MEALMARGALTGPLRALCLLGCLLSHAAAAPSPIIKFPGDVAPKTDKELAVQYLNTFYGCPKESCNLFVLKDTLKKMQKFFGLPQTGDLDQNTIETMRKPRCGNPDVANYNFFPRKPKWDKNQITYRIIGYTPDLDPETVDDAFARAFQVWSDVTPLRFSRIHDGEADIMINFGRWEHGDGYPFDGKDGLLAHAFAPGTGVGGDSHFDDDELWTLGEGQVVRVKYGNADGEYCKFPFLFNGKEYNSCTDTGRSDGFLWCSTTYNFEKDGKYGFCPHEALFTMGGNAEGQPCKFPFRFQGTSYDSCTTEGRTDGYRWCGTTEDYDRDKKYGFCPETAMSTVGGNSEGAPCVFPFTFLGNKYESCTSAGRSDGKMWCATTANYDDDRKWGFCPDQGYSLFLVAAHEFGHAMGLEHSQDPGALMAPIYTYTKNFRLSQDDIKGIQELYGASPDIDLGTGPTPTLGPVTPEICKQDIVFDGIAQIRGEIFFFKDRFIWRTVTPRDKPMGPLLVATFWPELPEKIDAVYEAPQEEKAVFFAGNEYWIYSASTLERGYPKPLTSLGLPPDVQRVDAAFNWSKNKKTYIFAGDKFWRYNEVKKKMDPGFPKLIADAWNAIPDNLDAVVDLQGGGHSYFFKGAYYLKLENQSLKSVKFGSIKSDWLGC

N#C/C(=C\c1ccc(-c2cccs2)s1)c1nc2ccccc2o1
IC50 [1]: > 100 µM

COc1ccc(/C=C(\C#N)c2nc3ccccc3[nH]2)cc1F
IC50 [1]: > 100 µM | IC50 (Lethal factor): > 100 µM

N#C/C(=C\c1c[nH]c2ccc(Br)cc12)c1nc2ccccc2[nH]1
inhibition [2]: 60% | IC50 [1]: > 100 µM

N#C/C(=C\c1c(Cl)ncnc1Cl)c1nc2ccccc2[nH]1
IC50 (Lethal factor): > 100 µM

N#C/C(=C\c1ccc(-c2cccs2)s1)c1nc2ccccc2[nH]1
IC50 [3]: 29 µM | inhibition [4]: Active | inhibition [5]: Active | IC50 [6]: > 100 µM | Ratio [7]: 1.13 | inhibition [8]: 58% | IC50 (Interstitial collagenase): > 100 µM | inhibition [9]: Active | TDI [10]: Active | IC50 [11]: > 100 µM | IC50 [12]: > 100 µM | IC50 [1]: 26 µM | IC50 [13]: 17 µM | Ratio [14]: 326 M⁻¹ s⁻¹ | IC50 (Lethal factor): > 100 µM

N#C/C(=C\c1ccc(-c2ccccc2)cc1)c1nc2ccccc2[nH]1
IC50 [1]: 86 µM | IC50 (Lethal factor): > 100 µM

COc1ccc(/C=C(\C#N)c2nc3ccccc3[nH]2)cc1Cl
IC50 [1]: > 100 µM | IC50 (Lethal factor): > 100 µM

N#C/C(=C\c1ccc(-c2cccs2)s1)c1cc2ccccc2[nH]1
IC50 [1]: > 100 µM | IC50 (Lethal factor): > 100 µM

COc1ccc(/C=C(\C#N)c2nc3ccccc3[nH]2)cc1I
IC50 [3]: 10 µM | inhibition [4]: Active | inhibition [5]: inactive | IC50 [6]: > 100 µM | Ratio [7]: 0.99 | inhibition [8]: < 10% | IC50 (Interstitial collagenase): > 100 µM | inhibition [9]: inactive | IC50 [11]: > 100 µM | IC50 [12]: > 100 µM | IC50 [1]: 7.2 µM | Ratio [14]: 979 M⁻¹ s⁻¹ | IC50 (Lethal factor): 74 µM

Cc1ccc(/C=C(\C#N)c2nc3ccccc3[nH]2)s1
IC50 [1]: > 100 µM | IC50 (Lethal factor): > 100 µM

CSCC[C@H](NC(=O)[C@H](CCCCN)NC(=O)[C@@H](NC(=O)[C@H](C)NC(=O)[C@H](CCCNC(=N)N)NC(=O)C(S)Cc1ccccc1)[C@@H](C)O)C(=O)N[C@@H](CC(C)C)C(=O)O (some centres not stated) (X1-RATKML-OH)
Ki [15]: 0.33 µM

N#C/C(=C\c1c[nH]c2cccc([N+](=O)[O-])c12)c1nc2ccccc2[nH]1
IC50 [1]: > 100 µM | IC50 (Lethal factor): > 100 µM

N#C/C(=C\c1cccs1)c1nc2ccccc2[nH]1
IC50 [1]: > 100 µM | IC50 (Lethal factor): > 100 µM
